# HGIII-sPLA2 inh: human group III sPLA2 inhibitors, primary screen, biochemical, QFRET, BODIPY PC-A2 liposome substrate; QFRET BODIPY PC-A2 liposome hydrolysis, fluorescence; inhibition, % at 12.2 µM; Group 3 secretory phospholipase A2 (Homo sapiens), Q9NZ20; hit rate 0.56% among 370,000;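 active = inhibition above mean plus 3 SD of compounds lying within the high and low control bounds, cut at about 19% in these data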;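 note: 0% = median of test compound wells and 100% = no enzyme DMSO wells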
# Hep lipid drop: inhibitors of hepatocyte lipid droplet formation, primary screen, imaging, high-throughput imaging, BODIPY stain; inhibition, % at 6.5 µM; hit rate 0.4% among 240,000; AID 1656, 2009; AML12 mouse hepatocytes, oleate lipid droplets;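 active = lipid droplet intensity inhibited by at least 50%, with more than 500 cells counted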
#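 Technique: fluorescence imaging, 20x objective, two fields per well / Assay system: AML12 hepatocytes (mouse) / Measure: % inhibition of lipid droplet signal / Doses: 6.5 µM single-point dosing / Incubation: overnight exposure / Reagent: 100 µM oleic acid challenge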
# NRP1-CendR mod: modulators of CendR peptide binding to NRP-1, primary screen, biochemical, fluorescence polarization, uHTS; Neuropilin-1 (Homo sapiens), O14786; hit rate 0.85% among 360,000; inhibition, % at 25 µM; FAM-RPARPAR peptide binding to NRP-1; AID 602438, 2012;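 active = inhibition or corrected inhibition above about 18%, plus a signal ratio from 0.5 to 1.5, limit read from the data, passing the limit was not always enough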
# PfM18AAP inh: PfM18AAP inhibitors, malaria aminopeptidase, primary screen, biochemical, QFRET, recombinant enzyme | H-Glu-NHMec fluorogenic cleavage | inhibition, % at 7.35 µM | hit rate 1.2% among 290,000 | AID 1822, 2009;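 active = inhibition above the campaign mean inhibition over all tested compounds plus 3 SD, cut at about 28% in these data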;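 note: 0% = plate median of test compound wells and 100% = 2 mM ZnCl2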
# HTR2A ag: mouse Htr2a agonists via beta-arrestin recruitment, primary screen, cell-based, luminescence. CHO-K1 mHTR2A beta-arrestin complementation; percent of 30 µM serotonin response. AID 624169, 2012. activation, % at 7.6 µM. hit rate 0.66% among 360,000;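 active = activation above a run cutoff, the mean activation of all tested compounds plus 3 SD, cut at about 14% in these data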;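 note: 0% = plate median of compound wells and 100% = 30 µM serotonin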
# Arr AP2 block: inhibitors of beta-arrestin/AP2 binding, primary screen, biochemical, GPCR trafficking, flow cytometry; FITC-arrestin peptide / GST-AP2 beads; AP2 beta2 appendage carries R879A mutation; inhibition, % at 10 µM; hit rate 0.31% among 340,000; AID 504490, 2011;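 active = inhibition above a set limit, near 3 SD of compounds lacking own fluorescence, cut at about 54% in these data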;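 note: plate controls were DMSO wells for no effect and 5 µM unlabelled arrestin peptide for full effect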
#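 system = GST-tagged AP2 beta2-adaptin appendage (R879A) on 4 µm glutathione beads | reagent = FITC-labelled arrestin peptide probe, 50 nM final | schedule = compound with beads 12 min RT, then probe 1 h RT | signal = HyperCyt-sampled flow cytometry, FL1 channel, ex 488/em 535 nm | read-out = percent response from loss of bead-bound FITC fluorescence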
# The depositor's hits bear a star; · = no result given. A selection: hits, their analogues and other compounds. The true share with any hit is near 3.3%.
SMILES,HGIII-sPLA2 inh,Hep lipid drop,NRP1-CendR mod,PfM18AAP inh,HTR2A ag,Arr AP2 block
CC(C)C[C@H](NC1(C(=O)NC2CCCCC2)CCN(C)CC1)C(=O)NCC(c1ccccc1)c1ccccc1,2,·,·,·,·,·
O=C(Nc1ccc(N2CCOCC2)cc1)c1ccncc1,5,9,-5,7,2,-6
CCCC(=O)OC[C@H]1CN(C2CCCC2)S(=O)(=O)c2c(Oc3ccc(F)cc3OC)cccc2O1,-10,·,·,·,·,·
CCOC(=O)CNC(=S)n1cnc(N)n1,-8,9,2,57*,2,5
CC1=C(C(=O)Nc2cccc(C(=O)NC(C)C)c2)SCCO1,-2,-4,14,0,3,-15
Cc1ccc(S(=O)(=O)/N=S(/C)c2ccccc2)cc1 (stereo not drawn),8,·,32*,-12,6,-4
CCn1c(=O)c(CCC(=O)NCCN2CCOCC2)c(C)c2c(C)nn(-c3cccc(C)c3)c21,-2,37,28*,7,-6,-7
CCCN(CC(=O)Nc1cc(C)on1)CC(=O)Nc1ccc(F)c(F)c1F,-3,·,23*,·,-7,-5
COC(=O)CCC(=O)OC1(C)C(=O)C=C2C=C(C3CC3)N(Cc3ccco3)C=C2C1=O (stereo not drawn),0,·,36*,·,5,8
CCOc1cc(C(c2c(C)[nH][nH]c2=O)c2c(C)[nH][nH]c2=O)cc(Br)c1OC,-33,3,-8,30*,0,7
O=C(NCc1cccs1)c1ccc(S(=O)(=O)N2CCOCC2)cc1,-4,-26,21*,-5,0,-8
O=C(N/N=C/c1ccc([N+](=O)[O-])o1)c1ccc2c(c1)OCO2,2,-6,-7,30*,-8,24
NC(=O)C1CCN(c2nc(-c3ccccc3N)cs2)CC1,1,·,24*,·,-1,-3
COC(=O)c1cc2c(c3c4cc(F)ccc4n(S(=O)(=O)c4ccc(OC)cc4)c13)C(=O)N(Cc1ccccc1OC)C2,-2,·,·,·,·,·
COc1ccc([N+](=O)[O-])cc1NC(=O)c1cncc(Br)c1,3,2,0,1,-4,-13
COC1=C(N)C(=O)c2nc(C)ccc2C1=O,-1,·,31*,·,0,7
O=C(NCCNC(=O)c1ccc(-c2cc(Cl)ccc2Cl)o1)c1cnccn1,10,·,4,·,0,·
CCOC(=O)C1Nc2ccccc2C2C(O)C(O)CC12 (stereo not drawn),4,·,27*,·,12,11
COc1cc(OC)cc(C(=O)OCC(=O)NC(C)CCc2ccccc2)c1 (stereo not drawn),-5,-2,3,-6,1,0
Cc1ccccc1CN1CCN(CC2CC3C=CC2C3)CC1 (stereo not drawn),-2,3,-1,3,-7,7
CC(C)(C)CNC(=O)c1cccc2c1C(=O)c1ccc(-c3cc4ccccc4o3)cc1S2(=O)=O,8,·,0,·,0,3
COc1cc(CN2CCN(Cc3ccc(SC)cc3)CC2)cc(OC)c1O,-5,6,23*,7,-2,16
COc1ccccc1N=Nc1nc(-c2ccccc2)c(-c2ccccc2)[nH]1,16,-2,-3,0,-6,4
CN1OC[C@@H]2CN(S(=O)(=O)c3cc(Cl)cc(Cl)c3)[C@H](c3ccc(-c4ccc(C#N)cc4)cc3)C[C@@H]21,16,·,-4,·,-2,·
O=c1[nH]nc(Cc2ccccc2)c2ccccc12,-3,3,7,1,-2,7
SMILES,HGIII-sPLA2 inh,Hep lipid drop,NRP1-CendR mod,PfM18AAP inh,HTR2A ag,Arr AP2 block
Cc1ccc(C(=O)Nc2ccc3c(c2)C(=O)NC3=O)cc1,1,12,0,-1,-3,13
COc1cccc(C(=O)NCCS(=O)(=O)N2CCN(c3ccccc3)CC2)c1OC,-9,·,25*,·,-2,·
Fc1ccccc1N1CCN(c2cnc3ccccc3n2)CC1,1,4,24*,0,-6,-6
COc1ccc(NC(=S)N2CCN(C(=O)c3ccco3)CC2)cc1,4,-2,12,-7,2,40
Cn1cc(Cc2ccc(C(=O)N3CCCCC3)cn2)c2ccccc21,-4,·,-6,·,-3,·
COc1ccc(CNC(=O)c2cc3cccc(O)c3oc2=N)cc1,0,-4,-21,29*,-10,-6
CC1=C/C(=C(/c2ccc(O)c(C)c2)c2ccccc2S(=O)(=O)O)C=CC1=O,-5,·,9,·,-6,8
Cc1ccc(N2CC(=O)N(NC(=O)CN3CCN(c4ccccc4)CC3)CC2=O)cc1,-1,-11,14,-6,0,1
O=c1[nH][nH]c2cc(=O)n(-c3cccc(C(F)(F)F)c3)nc12,0,2,26*,-2,5,-2
CCCCCCCCN1C(=O)[C@H](CC(=O)NCc2cccs2)C[C@@]2(C(=O)OC)CC(C)(C)CC=C12,-3,·,-4,·,-7,·
Cc1cccc(OC(C)C(=O)NC2CCS(=O)(=O)C2)c1C (stereo not drawn),·,0,8,7,3,3
O=c1cc(CO)oc(CN2CCN(c3cccc(C(F)(F)F)c3)CC2)c1O,0,-1,-5,29*,8,-2
COc1cc(/C=N/NC(=O)c2ccc(NC(=O)C3CC3)cc2)ccc1OC(C)=O,0,-1,27*,1,2,-8
O=[N+]([O-])c1cc(-c2csc(NCCc3nc4cc(C(F)(F)F)ccc4n3CCCO)n2)ccc1Cl,9,·,28*,·,-4,-2
OC(c1cc(C(F)(F)F)nc2c(Cl)cc(Cl)cc12)C1CCCCN1 (stereo not drawn),11,3,4,0,4,-3
COCCn1nnnc1C(c1cc2cc(OC)c(OC)cc2[nH]c1=O)N1CCN(c2ccc(O)cc2)CC1 (stereo not drawn),-11,-16,2,28*,-4,42
O=C(CC1C[C@H](C(=O)N2CCOCC2)[C@@]2(CCC3CCCC3)c3[nH]c4ccccc4c3CCN2C1=O)NCc1cccc(C(F)(F)F)c1 (stereo partly drawn),4,·,-8,·,-3,5
CCOC(=O)N1CCN(C(=O)c2cnn3c(C(F)F)cc(-c4ccc(C)cc4)nc23)CC1,3,9,20*,4,-1,-4
COc1ccc(CC(=O)Nc2ccc3c(c2)OCO3)cc1S(=O)(=O)N1CCOCC1,6,·,22*,-7,-1,-1

# Assay outcomes from PubChem.
